Experiment [1] has as its system HCT-116. In words: Antiproliferative activity against human HCT-116 cells assessed as reduction in cell viability incubated for 24 hrs by MTT assay. The experiment is classed as functional, cell-based. The conditions noted are these: HCT-116, 24 h. A digest of the protocol: (§1)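 Cells from ATCC grown in RPMI-1640 with 10% FBS, penicillin 100 unit/ml and streptomycin 100 μg/ml at 37 °C, 5% CO2. Seeded at 1.0 x 10^4 cells/well for 48 h, then exposed to a range of compound concentrations for 24 h. MTT (5 mg/ml) added for 4 h, formazan dissolved in DMSO, A570 read. Viability taken as % of untreated. Duplicate wells, at least three independent IC50 determinations.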
(Formazan colour is commonly taken as a measure of viable cells.)

Experiment [2] concerns MCF7. In words: Antiproliferative activity against human MCF7 cells assessed as reduction in cell viability incubated for 24 hrs by MTT assay. To be noted: MCF7, 24 h. The experiment is classed as functional, cell-based. In outline: as §1
Experiment [3] has as its system HepG2. In words: Antiproliferative activity against human HepG2 cells assessed as reduction in cell viability incubated for 24 hrs by MTT assay. The conditions noted are these: HepG2, 24 h. The experiment is classed as functional, cell-based. A digest of the protocol:
as §1

Experiment [4] deals with Vascular endothelial growth factor receptor 2 (Homo sapiens, UniProt P35968).
Chain of Vascular endothelial growth factor receptor 2 (P35968 whole entry): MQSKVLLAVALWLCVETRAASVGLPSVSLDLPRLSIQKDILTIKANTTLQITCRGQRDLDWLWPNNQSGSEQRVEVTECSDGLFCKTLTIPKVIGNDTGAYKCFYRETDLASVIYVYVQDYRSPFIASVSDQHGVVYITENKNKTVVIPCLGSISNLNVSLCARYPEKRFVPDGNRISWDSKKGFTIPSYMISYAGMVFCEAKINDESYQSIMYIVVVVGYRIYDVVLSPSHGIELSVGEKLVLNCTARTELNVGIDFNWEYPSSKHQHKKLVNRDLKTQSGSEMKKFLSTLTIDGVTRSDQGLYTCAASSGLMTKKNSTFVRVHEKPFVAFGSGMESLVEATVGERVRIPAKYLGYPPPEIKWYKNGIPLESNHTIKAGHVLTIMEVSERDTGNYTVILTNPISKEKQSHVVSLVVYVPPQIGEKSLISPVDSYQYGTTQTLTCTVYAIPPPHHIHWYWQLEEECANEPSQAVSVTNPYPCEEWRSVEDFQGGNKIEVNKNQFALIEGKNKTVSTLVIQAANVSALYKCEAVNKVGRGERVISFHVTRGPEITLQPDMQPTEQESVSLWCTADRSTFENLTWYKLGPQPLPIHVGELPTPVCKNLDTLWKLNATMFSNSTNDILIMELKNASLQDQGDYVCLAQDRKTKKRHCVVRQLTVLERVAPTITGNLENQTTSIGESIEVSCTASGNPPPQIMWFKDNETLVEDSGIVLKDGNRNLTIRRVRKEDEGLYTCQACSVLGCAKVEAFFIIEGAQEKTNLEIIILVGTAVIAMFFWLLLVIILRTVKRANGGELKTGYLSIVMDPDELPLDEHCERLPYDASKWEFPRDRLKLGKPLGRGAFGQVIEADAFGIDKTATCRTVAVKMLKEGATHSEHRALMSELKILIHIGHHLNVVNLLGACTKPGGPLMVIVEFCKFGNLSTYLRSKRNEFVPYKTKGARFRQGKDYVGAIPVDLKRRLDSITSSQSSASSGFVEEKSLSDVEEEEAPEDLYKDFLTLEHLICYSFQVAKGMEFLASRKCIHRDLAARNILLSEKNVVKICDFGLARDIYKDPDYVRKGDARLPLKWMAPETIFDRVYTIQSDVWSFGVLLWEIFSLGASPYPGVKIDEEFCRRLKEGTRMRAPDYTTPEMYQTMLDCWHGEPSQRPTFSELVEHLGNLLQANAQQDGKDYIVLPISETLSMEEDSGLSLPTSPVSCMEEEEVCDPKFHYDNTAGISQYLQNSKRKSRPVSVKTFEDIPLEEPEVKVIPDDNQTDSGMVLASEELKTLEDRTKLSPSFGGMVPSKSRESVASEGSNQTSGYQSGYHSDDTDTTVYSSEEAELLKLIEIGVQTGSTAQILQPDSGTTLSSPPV
Experiment [5] deals with HCT-116. In words: Potency index, ratio of IC50 of doxorubicin to IC50 of compound for antiproliferative activity against human HCT-116 cells assessed as reduction in cell viability incubated for 24 hrs by MTT assay. The class given is functional.
Experiment [6] has as its system HCT-116. In words: Potency index, ratio of IC50 of sorafenib to IC50 of compound for antiproliferative activity against human HCT-116 cells assessed as reduction in cell viability incubated for 24 hrs by MTT assay. The class given is functional.
The subject of experiment [7] is MCF7. In words: Potency index, ratio of IC50 of sorafenib to IC50 of compound for antiproliferative activity against human MCF7 cells assessed as reduction in cell viability incubated for 24 hrs by MTT assay. The experiment is classed as functional.
Experiment [8] concerns HepG2. In words: Potency index, ratio of IC50 of doxorubicin to IC50 of compound for antiproliferative activity against human HepG2 cells assessed as reduction in cell viability incubated for 24 hrs by MTT assay. The experiment is classed as functional.
Experiment [9] deals with MCF7. In words: Potency index, ratio of IC50 of doxorubicin to IC50 of compound for antiproliferative activity against human MCF7 cells assessed as reduction in cell viability incubated for 24 hrs by MTT assay. The class given is functional.
Experiment [10] deals with HepG2. In words: Potency index, ratio of IC50 of sorafenib to IC50 of compound for antiproliferative activity against human HepG2 cells assessed as reduction in cell viability incubated for 24 hrs by MTT assay. The class given is functional.

This is an account of results in ChEMBL document CHEMBL4673301, “Design, synthesis, and anti-proliferative evaluation of new quinazolin-4(3H)-ones as potential VEGFR-2 inhibitors” (Bioorg Med Chem, 2021).

As a reminder, the IC50 is the concentration that gives 50% inhibition.

As for `Cc1ccc(-n2c(SCC(=O)Nc3ccc(C(=O)NC4CCCCC4)cc3)nc3ccccc3c2=O)cc1`, the IC50 in experiment [1] turned out to be 14.1 µM; in experiment [2] it was 24.9 µM; in experiment [3], 16.5 µM.
`C/C(=N\NC(=O)c1ccccc1)c1ccc(NC(=O)CSc2nc3ccccc3c(=O)n2-c2ccc(C)cc2)cc1`: the IC50 was 29 µM in experiment [1], 35.9 µM in experiment [2] and 30.5 µM in [3].
`Cc1ccc(-n2c(SCC(=O)Nc3ccc(C(=O)NNC(=O)c4ccccc4O)cc3)nc3ccccc3c2=O)cc1`: the IC50 in experiment [1] is 10.8 µM; in [2], 14.4 µM; in experiment [4] it was 1.07 µM; in [3] it was 11.7 µM.
For the molecule `Cc1ccc(-n2c(SCC(=O)Nc3ccc(C(=O)NCc4ccccc4)cc3)nc3ccccc3c2=O)cc1`, the IC50 in [1] is 13.4 µM; in experiment [2], 18.3 µM; in experiment [4], 1.4 µM; in [3] it was 17.4 µM.
The matching figures for `Cc1ccc(-n2c(SCC(=O)Nc3ccc(C(=O)NNc4ccccc4)cc3)nc3ccccc3c2=O)cc1`: 9.4 µM, 16.1 µM, 1.21 µM and 12.1 µM.
As to `CC(=O)c1ccc(NC(=O)CSc2nc3ccccc3c(=O)n2-c2ccc(C)cc2)cc1`, the concentration for half-maximal inhibition (IC50) in [1] is 8.27 µM; in [2], 13.5 µM; in experiment [4] it was 1.78 µM; in experiment [3], 12.3 µM.
Turning to `Cc1ccc(-n2c(SCC(=O)Nc3ccc(C(=O)Nc4ccccc4)cc3)nc3ccccc3c2=O)cc1`, the IC50 in experiment [1] is 16.6 µM; in experiment [2], 26.9 µM; in [4], 1.37 µM; in experiment [3] it was 21.8 µM.
Turning to `C/C(=N\NC(=O)c1ccccc1Cl)c1ccc(NC(=O)CSc2nc3ccccc3c(=O)n2-c2ccc(C)cc2)cc1`, the IC50 in experiment [1] was found to be 17.1 µM; in [2], 23 µM; in experiment [3] it was 22.6 µM.
The matching figures for `CCOC(=O)c1ccc(NC(=O)c2ccc(NC(=O)CSc3nc4ccccc4c(=O)n3-c3ccc(C)cc3)cc2)cc1`: 17 µM, 23.7 µM and 21.5 µM.
For the molecule `Cc1ccc(-n2c(SCC(=O)Nc3ccc(C(=O)Nc4ccc(Cl)cc4)cc3)nc3ccccc3c2=O)cc1`, the IC50 in experiment [1] was 3.67 µM; in [2] it was 5.99 µM; in [4], 0.685 µM; in experiment [3], 4.12 µM.
On to `Cc1ccc(NC(=O)c2ccc(NC(=O)CSc3nc4ccccc4c(=O)n3-c3ccc(C)cc3)cc2)cc1`, for which the IC50 in [1] is 17.4 µM; in experiment [2] it was 28.4 µM; in [3] it was 19 µM.
The matching figures for `C/C(=N\NC(=O)c1cccc(Cl)c1)c1ccc(NC(=O)CSc2nc3ccccc3c(=O)n2-c2ccc(C)cc2)cc1`: 30.4 µM, 40.9 µM and 33.8 µM.
As to `C/C(=N\NC(=O)c1ccccc1O)c1ccc(NC(=O)CSc2nc3ccccc3c(=O)n2-c2ccc(C)cc2)cc1`, the IC50 in experiment [1] is 12.4 µM; in [2], 15.4 µM; in experiment [4], 1.06 µM; in experiment [3] it was 11.9 µM.
Regarding `C/C(=N\NC(=O)c1cc([N+](=O)[O-])ccc1Cl)c1ccc(NC(=O)CSc2nc3ccccc3c(=O)n2-c2ccc(C)cc2)cc1`, the IC50 is 1.68 µM in [1], 3.91 µM in experiment [2], 0.452 µM in experiment [4] and 1.88 µM in experiment [3]. Moreover, the Ratio IC50 was found to be 5.73 in experiment [5]; 5.59 in experiment [6]; 1.84 in experiment [7]; 4.39 in experiment [8]; 1.96 in experiment [9]; 3.88 in experiment [10].
Take `CC(=O)NS(=O)(=O)c1ccc(NC(=O)CSc2nc3ccccc3c(=O)n2-c2ccc(C)cc2)cc1`: the IC50 in experiment [1] is 6.14 µM; in experiment [2], 6.79 µM; in experiment [4] it was 0.721 µM; in [3], 4.19 µM.
Consider `Cc1ccc(-n2c(SCC(=O)Nc3ccc(S(=O)(=O)Nc4nc(C)cc(C)n4)cc3)nc3ccccc3c2=O)cc1`, for which the IC50 in experiment [1] is 5.24 µM; in experiment [2] it was 7.1 µM; in experiment [4], 0.707 µM; in experiment [3], 6.76 µM.
Regarding `C/C(=N\NC(N)=S)c1ccc(NC(=O)CSc2nc3ccccc3c(=O)n2-c2ccc(C)cc2)cc1`, the IC50 in [1] was 8.32 µM; in [2] it was 9.89 µM; in experiment [4] it was 1 µM; in [3] it was 8.38 µM.
For the molecule `Cc1ccc(-n2c(SCC(=O)Nc3ccc(S(=O)(=O)Nc4ccccn4)cc3)nc3ccccc3c2=O)cc1`, the values for the IC50 in experiment [1], in experiment [2] and in experiment [3] were 24.1 µM, 30.6 µM and 30 µM, respectively.
The matching figures for `C/C(=N\NC(=O)c1ccc(Cl)cc1)c1ccc(NC(=O)CSc2nc3ccccc3c(=O)n2-c2ccc(C)cc2)cc1`: 37.1 µM, 44 µM and 41.6 µM.
In the case of `COc1cccc2c1C(=O)c1c(O)c3c(c(O)c1C2=O)C[C@@](O)(C(=O)CO)C[C@@H]3O[C@H]1C[C@H](N)[C@H](O)[C@H](C)O1` [DOXORUBICIN], in experiment [1], the IC50 came to 9.63 µM.
With `CNC(=O)c1cc(Oc2ccc(NC(=O)Nc3ccc(Cl)c(C(F)(F)F)c3)cc2)ccn1` [SORAFENIB], the IC50 in [1] came out at 9.4 µM; in experiment [2], 7.21 µM; in [3], 7.31 µM.
